The list is not random: actives were taken first. Their share in the collection is about 1.1%.
Diaph act CS: counter-screen for diaphorase-based assays: diaphorase activators and chemical reducers | Diaphorase/resazurin coupled assay, resorufin fluorescence, 16 min; stronger effect = higher value; 1 = vehicle wells, 0 = NADH-free wells | activation factor at 20 µM | 190,000 tested, 0.005% active | AID 1229;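 active = diaphorase activity raised at least twofold by the compound at 20 µM; inactive = activation factor below 2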
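Material: purified diaphorase enzyme from Clostridium kluyveri; Also added: 0.114 mM NADH and 0.1 mM resazurin, final amounts; Doses: single compound dose of 20 µM, 1% DMSO final; Times: 16 min enzyme reaction, ambient temperature; Detection: resorufin fluorescence, excitation 544 nm, emission 590 nm; Measure: increased resorufin signal from activators or reducing compounds.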
G6PDH CS: inhibits Leuconostoc G6PDH, flagging false hits in G6PDH-based assays. Purified L. mesenteroides G6PDH, diaphorase/resazurin coupled fluorescence, 45 min. inhibition, % at 5 µM. 200,000 tested, 0.12% active; in the data active = inhibition above about 50%
PMI act: activators of human phosphomannose isomerase; AID 1214; P34949; 190,000 tested, 0.005% active; activation factor at 20 µM; purified human PMI, coupled resazurin fluorescence, 20 min; stronger effect = higher value; 1 = vehicle control, 0 substrate-free wells;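 active = activation factor of 2 or more at 20 µM, relative to plate controls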
Target sequence (P34949 whole entry, looked up): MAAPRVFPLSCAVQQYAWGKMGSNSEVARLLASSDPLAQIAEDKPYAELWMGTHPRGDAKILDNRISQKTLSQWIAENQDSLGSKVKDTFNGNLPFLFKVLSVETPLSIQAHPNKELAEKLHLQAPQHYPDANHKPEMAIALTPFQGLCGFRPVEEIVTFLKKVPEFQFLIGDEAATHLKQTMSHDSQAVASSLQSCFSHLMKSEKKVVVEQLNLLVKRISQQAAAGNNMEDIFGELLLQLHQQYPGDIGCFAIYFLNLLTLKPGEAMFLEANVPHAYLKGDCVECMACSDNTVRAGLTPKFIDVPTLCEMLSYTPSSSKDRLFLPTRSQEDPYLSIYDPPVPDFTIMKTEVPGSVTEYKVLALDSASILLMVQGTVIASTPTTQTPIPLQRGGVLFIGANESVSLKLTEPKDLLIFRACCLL
Diaph inh CS: inhibits diaphorase or chemically oxidizes, flagging diaphorase assay artifacts | diaphorase resazurin-to-resorufin fluorescence, NADH, 16 min; bacterial (C. kluyveri) enzyme, not human | inhibition, % at 20 µM | 190,000 tested, 0.69% active | AID 1217;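 active = primary screen inhibition at 20 µM above a set limit, cut at about 50% in these data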;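 note: plate controls were DMSO with full reaction for no effect and wells lacking NADH for full effect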
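System: Diaphorase enzyme from Clostridium kluyveri | Amount: Enzyme working solution with 0.14 U/mL diaphorase | Benchmarks: No-NADH positive control and DMSO neutral control | Signal: Fluorescence of resorufin formed from resazurin, Ex 544/Em 590 nm | Schedule: 16-min room-temperature incubation before reading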
PMI act hi M6P: PMI (human) activation, high substrate | P34949 | coupled PMI enzyme assay, resazurin fluorescence, 20 min; stronger effect = higher value; 1 = untreated enzyme, 0 = substrate-free blank | activation factor at 20 µM | 190,000 tested, 0.34% active | AID 1216;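 active = activation factor of 2 or more at 20 µM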
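Test system: human phosphomannose isomerase with PGI, G6PDH, diaphorase coupling enzymes; Amount: PMI at 15 ng/mL final; Reagent: Mannose-6-phosphate 1.0 mM (near-saturating) plus 0.22 mM NADP+; Timing: 20 min, room temperature; Technique: resorufin fluorescence at Ex 544/Em 590 nm; Dosing: 20 µM single dose.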
Numbers without * were called inactive.

SMILES | Diaph act CS | G6PDH CS | PMI act | Diaph inh CS | PMI act hi M6P
COc1ccccc1N1CCN(/N=C/c2ccc(O)c(O)c2)CC1 | 0.3 | 38 | 0.3 | 70* | 0.6
N#CC1=C2SCN(c3ccc(F)cc3)CN2C(=O)CC1c1cccc(F)c1 (stereo not given) | 0.5 | 42 | 0.6 | 48 | 0.9
O=C(c1ccccc1)c1c[nH]c(C(=O)NCCCn2ccnc2)c1 | 0.9 | 7 | 1 | 10 | 1
c1ccc2c(c1)[nH]c1c(N3CCOCC3)ncnc12 | 1 | -14 | 0.9 | 2 | 0.9
O=C1CS/C(=N\C(=O)N2c3ccccc3Sc3ccccc32)N1 | 0.3 | 8 | 0.9 | 70* | 0.9
Cc1cc(-c2csc(N)n2)c(C)n1CCc1ccccc1 | 0.8 | 2 | 1.7 | 19 | 2*
Cc1ccc(Nc2c([N+](=O)[O-])ccc3c2=NC2(CCCCC2)N=3)cc1 | 0.5 | 10 | 0.7 | 51* | 0.5
COc1ccc(NS(=O)(=O)c2ccc(C)c(NC(=O)c3ccc(C)c(S(=O)(=O)N4CCOCC4)c3)c2)cc1 | 0.5 | 8 | 0.7 | 50* | 0.8
Cc1ccc(S(=O)(=O)NC2CCCC(C(=O)O)C2)cc1 (stereo not given) | 0.9 | 4 | 1 | 7 | 1
CSc1nncc(/C(C)=N\Nc2ccccc2)n1 | 0.9 | 1 | 1.4 | 9 | 1.9
CC(=O)N1CCN(c2ccc(NC(=S)NC(=O)COc3ccc(C(C)(C)C)cc3)cc2)CC1 | 0.9 | 14 | 0.7 | 15 | 0.9
CC(Sc1nnc(Nc2ccccc2)s1)C(=O)NC1CCCc2ccccc21 (stereo not given) | 0.8 | 9 | 0.8 | 20 | 0.8
COc1cc(CN2CCC(C(=O)NC3CCCC3)CC2)cc(OC)c1O | 0.5 | 53* | 0.6 | 46 | 0.4
O=S1(=O)C=C(SCc2cccc(Cl)c2)Nc2ccccc21 | 0.9 | 13 | 1 | 9 | 1
S=c1[nH]nc(-c2ccco2)n1/N=C/C=C/c1ccco1 | 0.4 | 2 | 1 | 64* | 0.8
CC(=O)NNc1nc(-c2ccccc2)cs1 | 0.9 | 6 | 1.7 | 11 | 2.4*
O=C(Nc1ccc(-c2noc(CCc3ccccc3)n2)cc1)c1cccnc1 | 0.7 | -34 | 0.7 | 25 | 0.8
O=c1[nH]c(=O)c2cc([N+](=O)[O-])cc([N+](=O)[O-])c2[nH]1 | 1 | 8 | 1.7 | 4 | 2.2*
CCOc1ccc(CC(=O)C2C(=O)CC(C)(C)CC2=O)cc1OCC | 1.1 | 7 | 1.4 | -9 | 1.4
COC(=O)c1ccc(NC(=S)NC2CC3CCC2C3)cc1 (stereo not given) | 0.9 | 2 | 0.9 | 10 | 1.1
COc1cc(/C=N/Nc2cccc(C)c2)ccc1OC(=O)c1cccs1 | 0.7 | -14 | 1.4 | 26 | 2.1*
CC(=O)c1cc2c(O)c(O)ccc2o1 | 0.3 | 54* | 0.2 | 74* | 0.3
CCOc1cc(CNCCCN2CCOCC2)cc(Br)c1OCC(=O)Nc1cccc(C(F)(F)F)c1 | 1.1 | 1 | 0.9 | -5 | 0.9
CCN(C(=O)CSc1nnnn1-c1ccccc1)C1CCS(=O)(=O)C1 (stereo not given) | 1.1 | 8 | 1.1 | -7 | 1
CN=c1scc(-c2ccco2)n1/N=C/c1ccc(O)c(O)c1 | 0.5 | 24 | 0.5 | 51* | 0.9
SMILES | Diaph act CS | G6PDH CS | PMI act | Diaph inh CS | PMI act hi M6P
Cc1cc(-c2csc(N)n2)c(C)n1CCC(C)C | 0.8 | 6 | 1.6 | 17 | 1.9
COc1ccc(-c2nc(=S)c3c([nH]2)Oc2ccc(C)cc2C3)cc1O | 1 | -6 | 1.8 | 2 | 2.1*
COc1cccc2c(=S)c(CCC(C)=O)c(C)[nH]c12 | 1 | 2 | 1.6 | 1 | 2.1*
Cc1ccc([N+](=O)[O-])cc1S(=O)(=O)Nc1ccc(N2CCOCC2)cc1 | 1 | 8 | 1.1 | -4 | 1
C=CCN(c1ccccc1)S(=O)(=O)c1ccc(Cl)c(C(=O)OCC(=O)N(C)C2CCS(=O)(=O)C2)c1 (stereo not given) | 0.8 | 2 | 0.9 | 20 | 0.9
CCC(=O)N1CCN(c2ccc(NC(=S)NC(=O)COc3ccccc3)cc2)CC1 | 0.4 | 9 | 0.9 | 64* | 0.8
COc1ccc(C2OC(=O)CC2C(=O)NCc2ccccc2Cl)cc1OC (stereo not given) | 1 | 5 | 1 | 4 | 1
Cc1cc(=O)n(CCCO)c(O)c1C#N | 0.8 | 21 | 0.9 | 24 | 0.6
O=C(C1CCCO1)N1CCN(C(=S)Nc2ccc(Cl)cc2)CC1 (stereo not given) | 0.9 | 2 | 0.8 | 9 | 1
CCOC(=O)Cc1csc(NC(=O)NC2(C(F)(F)F)Oc3ccc(Cl)cc3O2)n1 (stereo not given) | 0.6 | 33 | 0.5 | 42 | 0.5
COc1ccc(/C=N/NC(=O)c2cc(O)c(O)c(O)c2)cc1Cn1cc([N+](=O)[O-])cn1 | 0.3 | 7 | 0.3 | 66* | 0.8
Cc1c(NC(=O)CSc2ccccc2F)c(=O)n(-c2ccccc2)n1C | 0.5 | 1 | 0.1 | 50* | 1
O=C(Cn1cnc2scc(-c3cccc([N+](=O)[O-])c3)c2c1=O)NCc1ccco1 | 0.7 | 3 | 1 | 30 | 0.8
O=C(CC(C(=O)O)c1c[nH]c2ccccc12)c1ccccc1 (stereo not given) | 0.2 | 6 | 0.9 | 78* | 1
Nc1cccc2nc3ccccc3cc12 | 0.9 | 0 | 0.9 | 10 | 0.9
O=C(NCCCN1CCOCC1)c1cccnc1SCc1ccccc1Cl | 0.9 | 4 | 0.9 | 10 | 1
CC(=O)N1CCC2(CC1)NC(=O)N(c1ccccc1)N2 | 0.8 | 11 | 1.6 | 22 | 2.4*
CCNc1nc(NC(C)(C)C)nc(Oc2ccc(=O)n(-c3ccccc3)n2)n1 | 1.1 | 5 | 1 | -10 | 1.1
O=C(COC(=O)CCc1ccccc1)Nc1ncc(Cl)cc1Cl | 0.9 | -11 | 1 | 9 | 1
O=C(N/N=C/c1ccc(-c2cccc([N+](=O)[O-])c2)o1)[C@H]1C[C@@H]1c1ccccc1 | 0.8 | 4 | 1 | 24 | 0.9
Cc1ccc2cc(CCNC(=O)c3ccc(C)c([N+](=O)[O-])c3)c(=O)[nH]c2c1 | 0.4 | -2 | 0.9 | 59* | 1.2

Screening data from PubChem BioAssay.
